Measurements from publication PMC3946399 (Molecular pharmaceutics, 2013).
Where two headings read alike, the source gives them in different places. One block for each compound: values may come before it.

Legend:
SERCA [1] = assay: Evaluation of synergy in SERCA ATPase assay; format: biochemical, rabbit
SERCA [2] = details: cited from earlier work
HL60/MX2 cells [3] = format: cell-based; details: ratio of IC50 in HL60 and HL60/MX2
HL60/MX2 cells [4] = assay: cells; format: cell-based
SERCA1a = SERCA1a (Oryctolagus cuniculus, UniProt P04191); format: biochemical, rabbit; details: for pKATP(reg) / pKATP(cat): pCa 5.4; for pKATP(reg): control 3.30 ± 0.08; for pKATP(cat): control 4.99 ± 0.07
Chain of SERCA1a (P04191 1-994 isoform P04191-2): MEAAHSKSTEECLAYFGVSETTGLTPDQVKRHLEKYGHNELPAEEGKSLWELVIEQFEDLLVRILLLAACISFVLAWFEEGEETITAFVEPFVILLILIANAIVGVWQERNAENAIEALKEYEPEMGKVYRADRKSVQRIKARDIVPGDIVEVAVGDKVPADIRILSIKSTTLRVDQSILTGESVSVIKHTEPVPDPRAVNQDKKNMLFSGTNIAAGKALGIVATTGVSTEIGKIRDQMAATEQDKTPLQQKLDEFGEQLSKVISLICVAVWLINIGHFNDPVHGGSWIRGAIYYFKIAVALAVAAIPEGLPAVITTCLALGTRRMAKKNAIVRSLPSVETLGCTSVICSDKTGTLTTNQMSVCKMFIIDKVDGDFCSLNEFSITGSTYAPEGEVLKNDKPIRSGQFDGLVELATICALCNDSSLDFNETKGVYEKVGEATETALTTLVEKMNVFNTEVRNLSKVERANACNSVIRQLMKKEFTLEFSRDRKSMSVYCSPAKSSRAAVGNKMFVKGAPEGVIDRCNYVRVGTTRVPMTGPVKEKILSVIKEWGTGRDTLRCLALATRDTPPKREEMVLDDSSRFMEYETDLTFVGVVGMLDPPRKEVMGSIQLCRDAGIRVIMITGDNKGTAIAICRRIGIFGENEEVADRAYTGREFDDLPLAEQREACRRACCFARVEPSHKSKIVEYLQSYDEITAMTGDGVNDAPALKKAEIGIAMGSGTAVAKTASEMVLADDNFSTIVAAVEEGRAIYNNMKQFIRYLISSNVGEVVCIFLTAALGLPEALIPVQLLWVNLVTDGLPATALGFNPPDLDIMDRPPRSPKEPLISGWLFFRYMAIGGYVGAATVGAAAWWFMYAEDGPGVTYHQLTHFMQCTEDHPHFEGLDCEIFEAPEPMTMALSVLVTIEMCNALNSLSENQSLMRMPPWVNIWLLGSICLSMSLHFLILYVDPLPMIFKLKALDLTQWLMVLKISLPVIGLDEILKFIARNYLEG
Method in brief: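 Ca2+-dependent ATPase activity was measured in light SR vesicles from fast-twitch skeletal muscle of New Zealand white rabbits, using an NADH-linked coupled assay. Buffer was 5 mM MgCl2, 100 mM KCl, 1 mM EGTA (free Ca2+ set by EGTA buffering), 0.4 mM NADH, 10 IU/mL LDH, 10 IU/mL PK, 7 ug/mL A23187, 50 mM MOPS pH 7.0. Compounds were added in 1% DMSO final. Runs were at 37 °C in duplicate or triplicate, and rates were taken from A340 decay.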

[5] = in combination with (−)-CXL017 at fixed molar ratio, CI<0.9 synergy

SMILES: CC(C)(C)c1cc(O)c(C(C)(C)C)cc1O [BHQ, 2,5-di-tert-butylhydroquinone]
combination index (CI) (SERCA [1]; [5]): 0.15–0.25
dissociation constant (SERCA [2]): submicromolar
selectivity for resistant cell line (HL60/MX2 over HL60) (HL60/MX2 cells [3]): 7.7 fold

SMILES: C/C=C(/C)C(=O)O[C@H]1C(C)=C2[C@H]([C@@H]1OC(=O)CCCCCCC)[C@@](C)(OC(C)=O)C[C@H](OC(=O)CCC)[C@@]1(O)[C@H]2OC(=O)[C@@]1(C)O [TG, thapsigargin]
combination index (CI) (SERCA [1]; [5]): 0.4–0.65
dissociation constant (SERCA [2]): submicromolar
viability at 0.009375 µM (HL60/MX2 cells [4]; Homo sapiens, HL60/MX2, read-out: cell viability): 43%
selectivity for resistant cell line (HL60/MX2 over HL60) (HL60/MX2 cells [3]): 400 fold

SMILES: CCOC(=O)CC1C(C(=O)OCC)=C(N)Oc2ccc(-c3cc(OC)cc(OC)c3)cc21 (single isomer, unassigned; (-)) [(−)-CXL017]
combination index (CI) (SERCA [1]; (−)-CXL017 with each of the known SERCA inhibitors (TG, CPA, BHQ)): < 0.9
cell viability (HL60/MX2 cells [4]; 6.25 µM): 47%

SMILES: CC(=O)C1=C(O)[C@@H]2[C@H]3c4c[nH]c5cccc(c45)C[C@H]3C(C)(C)N2C1=O [CPA, cyclopiazonic acid]
combination index (CI) (SERCA [1]; [5]): 0.35–0.45
dissociation constant (SERCA [2]): submicromolar
selectivity for resistant cell line (HL60/MX2 over HL60) (HL60/MX2 cells [3]): 17 fold

IC50 (SERCA1a): 25 ± 1 µM
pKATP(reg) (SERCA1a; 10 μM CXL017, varied ATP): 2.96 ± 0.07
pKATP(cat) (SERCA1a; 10 μM CXL017, varied ATP): 3.92 ± 0.02
pKATP(reg) (SERCA1a; 30 μM CXL017, varied ATP): 2.6 ± 0.1
pKATP(cat) (SERCA1a; 30 μM CXL017, varied ATP): 3.99 ± 0.02
effect on apparent Ca2+ affinity (pKCa) (SERCA1a; 10 or 30 μM CXL017): no significant effect
change in Vmax at catalytic and regulatory ATP sites (SERCA1a; 10 or 30 μM CXL017, varied ATP, two-site model): no significant change
SMILES: CCOC(=O)CC1C(C(=O)OCC)=C(N)Oc2ccc(-c3cc(OC)cc(OC)c3)cc21 (stereo not shown) [CXL017, Ethyl 2-amino-6-(3,5-dimethoxyphenyl)-4-(2-ethoxy-2-oxoethyl)-4H-chromene-3-carboxylate]
